Compound activity deposited in PubChem BioAssay by several laboratories.
Only some compounds are listed: those with a hit (about 5.7% of all), similar ones and a draw of the others.
Beta apoptosis: beta cell apoptosis inhibition; 300,000 compounds, 0.8% hits; INS-1E cytokine-induced death, ATP luminescence, 48 h; percent of positive-control rescue, neutral wells zero; protection from apoptosis, % (concentration not given with the values); AID 435005;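 active = Every replicate reaches about 75%, or at least half do and their mean reaches it too, limit read from the data; inconclusive = At least half of replicates reach the limit but their mean does not; inactive = Under half of replicates reach the limit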;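 note: higher means more ATP so stronger rescue from cytokine killing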
Mdm2-MdmX inh: human Mdm2/MdmX binding inhibition. 330,000 compounds, 3% hits. inhibition, % at 8 µM. SaOS-2 split-luciferase Mdm2/MdmX complementation, luminescence. AID 485346. O15151+Q00987;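 active = inhibition of at least 50% at 8 µM in the primary screen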
CSC inhib: cancer stem cell inhibition | cancer stem cell-like cells viability, luminescence | inhibition, % at 7.5 µM | 300,000 compounds, 1.1% hits; in the data active = inhibition above about 75%; inconclusive = no clear call, values can overlap the other calls; tested in HMLE shEcad cells
Calb FLC: affects C. albicans growth with fluconazole; growth inhibition, % (concentration not given with the values); AID 1979; C. albicans CaCi-2 (fluconazole-resistant clinical isolate) + fluconazole, Alamar Blue growth, 48 h; 300,000 compounds, 0.57% hits;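 active = growth inhibition above about 58% in most replicates, limit read from the data, passing the limit was not always enough; inconclusive = exactly half the replicates above a set limit; inactive = most replicates below a set limit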;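 note: all wells also contain fluconazole at 8 µg/ml as a sub-toxic cotreatment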
SKKanGAS inh: blocks kanamycin growth of S. pyogenes SKKanGAS strain; 300,000 compounds, 1.3% hits; BacTiter-Glo, 6 h; inhibition, % at 7.5 µM;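 active = mean replicate score, as percent of positive control median, at least 50; inconclusive = mean below 50 but one replicate at or above 50; inactive = mean and every replicate below 50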;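 note: strain carries kanamycin resistance gene driven by streptokinase promoter and grows in 40 µg/ml kanamycin; loss of luminescence reflects streptokinase promoter inhibition or plain growth inhibition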
T cruzi inh: blocks replication of Trypanosoma cruzi | T. cruzi beta-gal in NIH3T3, luminescence, 90 h | inhibition, % (no concentration beside the values) | 300,000 compounds, 1.4% hits | AID 1885;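 active = mean inhibition across valid replicates above about 55%, limit read from the data; inconclusive = mean below that limit but half or more replicates reach it; inactive = mean below it, under half of replicates reach it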;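 note: signal also drops with host cell toxicity which is not excluded here; higher percent means less beta-gal luminescence so fewer parasites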
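Test system: β-gal T. cruzi (Tulahuen C4) inside NIH/3T3 cells / Quantity: 5,000 cells/well / Measured by: luminescence from GalScreen with 0.05% NP40, read after 60 min / Medium: DMEM plus 2% FBS / Measure: parasite load inhibition, % / Reagent: Tulahuen C4 trypomastigotes, 5000/well / Schedule: co-culture of at least 90 h after 3 h attachment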
Mdm2 MdmX conf: human Mdm2/MdmX binding inhibition, confirmed; luminescent assay; shares compounds with Mdm2-MdmX inh; inhibition, % at 8 µM; AID 489028; 10,000 compounds, 55% hits; in the data active = inhibition above about 40%
Full FLuc ctr: full-length luciferase inhibition in Mdm2/MdmX counter-screen. shares compounds with Mdm2-MdmX inh. SaOS-2 full-length luciferase counterscreen, luminescence. inhibition, % at 8 µM. 6,200 compounds, 77% hits;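 active = mean inhibition at 8 µM reaching about 37%, which flags the compound as non-specific, limit read from the data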;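 note: p53-null SaOS-2 cells with luciferase driven by a doxycycline-inducible promoter; compound on cells about two nights before reading with doxycycline added after day one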
A number is an active result.

What do the screens show for `Cc1cccc2cc(C(c3nnnn3Cc3ccccc3)N3CCCc4ccccc43)c(=O)[nH]c12` (configuration not stated)?
Beta apoptosis: inactive; Mdm2-MdmX inh: 88; Calb FLC: inactive; SKKanGAS inh: inactive; T cruzi inh: inactive; Mdm2 MdmX conf: inactive

What do the screens show for `Cc1ccc(S(=O)(=O)N2CCC(NC(=O)C3CCCCC3)CC2)cc1`?
Beta apoptosis: inactive; Mdm2-MdmX inh: inactive; CSC inhib: inactive; Calb FLC: inactive; SKKanGAS inh: inactive; T cruzi inh: inactive

How did O=C(/C=C/c1ccc(F)cc1)NC(=S)Nc1ccccc1O do in these assays?
Beta apoptosis: inactive; CSC inhib: inactive; Calb FLC: inactive; SKKanGAS inh: inactive; T cruzi inh: inactive

What do the screens show for `COC(=O)c1ccc(N2C(=O)CC(SCC(=O)Nc3ccc(OC)cc3)C2=O)cc1` (configuration not stated)?
Beta apoptosis: inactive; Mdm2-MdmX inh: inactive; CSC inhib: inactive; Calb FLC: inactive; SKKanGAS inh: inactive; T cruzi inh: inactive

Results for COc1ccc(-c2nn(-c3ccccc3)cc2C(=O)NC(=S)Nc2cc(Cl)ccc2Cl)cc1 ?
Beta apoptosis: inactive; Mdm2-MdmX inh: 73.7; CSC inhib: inactive; Calb FLC: inactive; SKKanGAS inh: inactive; T cruzi inh: inactive; Mdm2 MdmX conf: 43.5; Full FLuc ctr: 51.0

Results for Cc1cnc(NC(=O)COc2ccccc2Cl)s1 ?
Beta apoptosis: inactive; Mdm2-MdmX inh: 53.2; Calb FLC: inactive; SKKanGAS inh: inactive; T cruzi inh: inactive; Mdm2 MdmX conf: inactive

How did COc1ccc(C)cc1NC(=O)C(Sc1nnc(Nc2cc(C)ccc2OC)s1)c1ccccc1 (configuration not stated) do in these assays?
Beta apoptosis: inactive; Mdm2-MdmX inh: inactive; CSC inhib: inactive; Calb FLC: inactive; SKKanGAS inh: inactive; T cruzi inh: inactive

Results for CCCOc1c(OC)cccc1C1CC(=O)Nc2cc3c(cc21)OCO3 (configuration not stated) ?
Mdm2-MdmX inh: 55; CSC inhib: inactive; Calb FLC: inactive; SKKanGAS inh: inactive; T cruzi inh: inactive; Mdm2 MdmX conf: 51; Full FLuc ctr: 68

Results for O=C(CSc1nc2c(sc3ccccc32)c(=O)n1CCCN1CCCC1)NCc1ccccc1 ?
Mdm2-MdmX inh: 54; Calb FLC: inactive; SKKanGAS inh: inactive; T cruzi inh: inactive; Mdm2 MdmX conf: inactive

Results for Cc1cc(N/N=C/c2ccccc2[N+](=O)[O-])nc(-n2nc(C)cc2C)n1 ?
Beta apoptosis: 127.8; Mdm2-MdmX inh: 53.3; CSC inhib: inactive; Calb FLC: inactive; SKKanGAS inh: inactive; T cruzi inh: 69.0; Mdm2 MdmX conf: inactive; Full FLuc ctr: 43.2

Results for CCOc1ccccc1N(C)C(=O)CCS(=O)(=O)c1ccc2c(c1)NC(=O)C(C)S2 (configuration not stated) ?
Beta apoptosis: inactive; Mdm2-MdmX inh: inactive; CSC inhib: inactive; Calb FLC: inactive; SKKanGAS inh: inactive; T cruzi inh: inactive

How did COc1cc(OC)c2c(-c3cccc(-c4ccc(O)cc4)c3)cc(=O)oc2c1 do in these assays?
Mdm2-MdmX inh: 72.5; Mdm2 MdmX conf: 56.0; Full FLuc ctr: 42.7

How did CCc1cccc(NC(=O)C2CCCN(S(=O)(=O)c3cccs3)C2)c1 (configuration not stated) do in these assays?
Beta apoptosis: inactive; Mdm2-MdmX inh: inactive; CSC inhib: inactive; Calb FLC: inactive; SKKanGAS inh: inactive; T cruzi inh: inactive

What do the screens show for `N#Cc1c(NCCCO)nc(NCc2ccccc2)c2c1CCN(Cc1ccccc1)C2`?
Beta apoptosis: inactive; Mdm2-MdmX inh: inactive; CSC inhib: inactive; Calb FLC: inactive; SKKanGAS inh: inactive; T cruzi inh: inactive

What do the screens show for `O=C(CNC(=O)N1CC(=O)Nc2ccccc21)NCCc1cccc(F)c1`?
Beta apoptosis: inactive; Mdm2-MdmX inh: inactive; CSC inhib: inactive; Calb FLC: inactive; SKKanGAS inh: inactive; T cruzi inh: inactive
